Measurements as given in article PMC3215888 (Cancer Chemotherapy and Pharmacology, 2011).
Where two headings read alike, the source gives them in different places.

Assays:
[1] = test system: NB-1382 Neuroblastoma xenograft; format: in vivo, mice; conditions: 20.8 mg/kg
Method in brief: (§1)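 Female CB17 scid mice bearing subcutaneous tumors, 10 per group. Dosed by oral gavage twice daily, 5 days weekly for 6 weeks, at 20.8, 10.4, 5.2 or 2.6 mg/kg, in 10% 2-hydroxypropyl-β-cyclodextrin/1% sodium bicarbonate. Event = quadrupled tumor volume; EFS by Kaplan–Meier, exact log-rank test. Per-mouse scores PD/SD/PR (≥50% regression)/CR (<0.10 cm3)/MCR; group median reported. PR, CR and MCR count as objective responses.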

[2] = test system: SMS-LHN neuroblastoma cell line; test: DIMSCAN in vitro testing, 96 h; format: cell-based; conditions: for IC50: Neuroblastoma cell, 96 h
Method in brief: (§2)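 Neuroblastoma and Ewing sarcoma lines, STR-verified and maintained as in the originators' reports. Exposed for 96 h to test compound (DMSO stock diluted in medium) at 1 nM–10 μM. Viable cells quantified by fluorescein diacetate fluorescence with DIMSCAN digital image microscopy. Absolute IC50 = concentration giving 50% growth inhibition vs controls. Relative IC50 = concentration giving 50% of the maximum inhibitory effect.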

KT-10 Wilms xenograft = format: in vivo, mice
Method in brief: as §1

[3] = test system: TC-32 Ewing sarcoma cell line; test: DIMSCAN in vitro testing, 96 h; format: cell-based; conditions: for IC50: Homo sapiens, TC-32, 96 h
Method in brief: as §2

[4] = test system: NB-EBc1 Neuroblastoma xenograft; format: in vivo, mice
Method in brief: as §1

[5] = test system: CHLA-9 Ewing sarcoma cell line; test: DIMSCAN in vitro testing, 96 h; format: cell-based; conditions: for IC50: 96 h
Method in brief: as §2

COc1cc(Nc2ncc3c(n2)-c2ccc(Cl)cc2C(c2c(F)cccc2OC)=NC3)ccc1C(=O)O [MLN8237]
EFS T/C [1]: >1.7
Median group response [1]: PD2 (if the TGD value >1.5, the mouse was considered PD2)
Response activity [1]: Int
Tumor volume T/C [1]: 0.31
Median RTV/hCD45 at end of study ([1]; RTV): 2.1
IC50 ([2]; read-out: Absolute IC50): 32 nM
IC50 ([2]; read-out: Relative IC50): 20 nM
Ymin ([2]; SMS-LHN, minimum T/C): 25.1%
EFS T/C (KT-10 Wilms xenograft; 2.6 mg/kg): 1.0
EFS activity (KT-10 Wilms xenograft; 2.6 mg/kg): Low
Estimate of median time to event (KT-10 Wilms xenograft; 2.6 mg/kg): 9.6 days
Median group response (KT-10 Wilms xenograft; 2.6 mg/kg): PD1 (if the TGD value ≤1.5, that mouse was considered PD1)
Response activity (KT-10 Wilms xenograft; 2.6 mg/kg): Low
Tumor volume T/C (KT-10 Wilms xenograft; 2.6 mg/kg): 0.84
Median RTV/hCD45 at end of study (KT-10 Wilms xenograft; 2.6 mg/kg): >4
EFS T/C (KT-10 Wilms xenograft; 5.2 mg/kg): 1.7
EFS activity (KT-10 Wilms xenograft; 5.2 mg/kg): Low
Estimate of median time to event (KT-10 Wilms xenograft; 5.2 mg/kg): 16.0 days
Median group response (KT-10 Wilms xenograft; 5.2 mg/kg): PD2 (if the TGD value >1.5, the mouse was considered PD2)
Response activity (KT-10 Wilms xenograft; 5.2 mg/kg): Int
Tumor volume T/C (KT-10 Wilms xenograft; 5.2 mg/kg): 0.71
Median RTV/hCD45 at end of study (KT-10 Wilms xenograft; 5.2 mg/kg): >4
EFS T/C (KT-10 Wilms xenograft; 10.4 mg/kg): 1.5
EFS activity (KT-10 Wilms xenograft; 10.4 mg/kg): Low
Estimate of median time to event (KT-10 Wilms xenograft; 10.4 mg/kg): 14.6 days
Median group response (KT-10 Wilms xenograft; 10.4 mg/kg): PD1 (if the TGD value ≤1.5, that mouse was considered PD1)
Response activity (KT-10 Wilms xenograft; 10.4 mg/kg): Low
Tumor volume T/C (KT-10 Wilms xenograft; 10.4 mg/kg): 0.53
Median RTV/hCD45 at end of study (KT-10 Wilms xenograft; 10.4 mg/kg): >4
EFS T/C (KT-10 Wilms xenograft; 20.8 mg/kg): >4.4
EFS activity (KT-10 Wilms xenograft; 20.8 mg/kg): High
Median group response (KT-10 Wilms xenograft; 20.8 mg/kg): MCR
Response activity (KT-10 Wilms xenograft; 20.8 mg/kg): High
Tumor volume T/C (KT-10 Wilms xenograft; 20.8 mg/kg): 0.35
Median RTV/hCD45 at end of study (KT-10 Wilms xenograft; 20.8 mg/kg): 0.0
IC50 ([3]; read-out: Absolute IC50): 39 nM
IC50 ([3]; read-out: Relative IC50): 34 nM
Ymin ([3]; TC-32, minimum T/C): 6.5%
EFS T/C ([4]; 2.6 mg/kg): 1.7
EFS activity ([4]; 2.6 mg/kg): Low
Estimate of median time to event ([4]; 2.6 mg/kg): 9.6 days
Median group response ([4]; 2.6 mg/kg): PD2 (if the TGD value >1.5, the mouse was considered PD2)
Response activity ([4]; 2.6 mg/kg): Int
Tumor volume T/C ([4]; 2.6 mg/kg): 0.57
Median RTV/hCD45 at end of study ([4]; 2.6 mg/kg): >4
EFS T/C ([4]; 5.2 mg/kg): 2.0
EFS activity ([4]; 5.2 mg/kg): Low
Estimate of median time to event ([4]; 5.2 mg/kg): 11.3 days
Median group response ([4]; 5.2 mg/kg): PD2 (if the TGD value >1.5, the mouse was considered PD2)
Response activity ([4]; 5.2 mg/kg): Int
Tumor volume T/C ([4]; 5.2 mg/kg): 0.44
Median RTV/hCD45 at end of study ([4]; 5.2 mg/kg): >4
EFS T/C ([4]; 10.4 mg/kg): 3.1
EFS activity ([4]; 10.4 mg/kg): Int
Estimate of median time to event ([4]; 10.4 mg/kg): 17.9 days
Median group response ([4]; 10.4 mg/kg): PD2 (if the TGD value >1.5, the mouse was considered PD2)
Response activity ([4]; 10.4 mg/kg): Int
Tumor volume T/C ([4]; 10.4 mg/kg): 0.22
Median RTV/hCD45 at end of study ([4]; 10.4 mg/kg): >4
EFS T/C ([4]; 20.8 mg/kg): >7.2
EFS activity ([4]; 20.8 mg/kg): High
Median group response ([4]; 20.8 mg/kg): MCR
Response activity ([4]; 20.8 mg/kg): High
Tumor volume T/C ([4]; 20.8 mg/kg): 0.15
Median RTV/hCD45 at end of study ([4]; 20.8 mg/kg): 0.3
IC50 ([5]; read-out: Absolute IC50): 18 nM
IC50 ([5]; read-out: Relative IC50): 16 nM
Ymin ([5]; CHLA-9, minimum T/C): 4.2%
